ChEMBL document CHEMBL3352316, “Optimization of physicochemical properties and safety profile of novel bacterial topoisomerase type II inhibitors (NBTIs) with activity against Pseudomonas aeruginosa” (Bioorg Med Chem, 2014)
In brackets after ≈: the same amount, converted by molar mass.

Columns and labels:
[1] = AUC in rat at 10 mg/kg, iv; assay type: ADME, organism-based; set-up: dose 10 mg/kg, route intravenous; details: plasma
Summary of the method: (§1)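 Male rats (Wistar Han) and Beagle dogs received 10 mg/kg as a 15 min iv infusion. Serial 200 µL whole-blood samples were taken from 0 to 24 h. Plasma levels were measured by LC–MS/MS against a standard curve after methanol protein precipitation. Parameters were estimated non-compartmentally.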

Klebsiella pneumoniae = test: Antimicrobial activity against Klebsiella pneumoniae after 18 to 20 hrs by broth microdilution; assay type: functional
Summary of the method: (§2)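 Broth microdilution followed CLSI guidelines in Mueller Hinton broth. Inocula were grown 18–20 h at 35 °C on blood agar. Compound in DMSO was tested in doubling dilutions from 64 to 0.06 µg/mL, at 2% DMSO final. Plates were incubated 18–20 h and read at OD 620 nm. MIC was taken as the concentration giving >90% growth inhibition.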

[2] = Half life in beagle dog at 10 mg/kg, iv; assay type: ADME, organism-based, Canis lupus familiaris; set-up: dose 10 mg/kg, route intravenous; details: in vivo; summary of the method: as §1
Escherichia coli = test: Antimicrobial activity against Escherichia coli after 18 to 20 hrs by broth microdilution; assay type: functional; summary of the method: as §2
Pseudomonas aeruginosa [3] = test: Antimicrobial activity against Pseudomonas aeruginosa PAO1 after 18 to 20 hrs by broth microdilution; assay type: functional; summary of the method: as §2
[4] = Volume of distribution in rat at 10 mg/kg, iv; assay type: ADME, organism-based; set-up: dose 10 mg/kg, route intravenous; details: in vivo; summary of the method: as §1
Staphylococcus aureus = test: Antimicrobial activity against methicillin-susceptible Staphylococcus aureus after 18 to 20 hrs by broth microdilution; assay type: functional; summary of the method: as §2
[5] = target: Sodium channel protein type 5 subunit alpha (Homo sapiens, UniProt Q14524); test: Inhibition of […] channel Nav1.5 (unknown origin)
Summary of the method: (§3)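 Automated IonWorks patch clamp was run on CHO or HEK cells expressing each channel. A channel-specific voltage pulse was applied before compound and again about 3 min after addition.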

[6] = target: Sodium-dependent noradrenaline transporter (Homo sapiens) (UniProt P23975); test: Inhibition of NET (unknown origin) at 30 uM
[7] = Inhibition of Escherichia coli topoisomerase IV ATPase activity
[8] = target: Potassium voltage-gated channel subfamily A member 5 (Homo sapiens, UniProt P22460); test: Inhibition of potassium channel Kv1.5 (unknown origin); summary of the method: as §3
Pseudomonas aeruginosa [9] = test: Antimicrobial activity against Pseudomonas aeruginosa clinical isolate after 18 to 20 hrs by broth microdilution; assay type: functional; summary of the method: as §2
[10] = Aqueous solubility of the compound; assay type: physicochemical; details: buffer
[11] = Bioavailability in rat at 10 mg/kg, […]; assay type: ADME, organism-based; details: in vivo
[12] = target: T1, Potassium/sodium hyperpolarization-activated cyclic nucleotide-gated channel 4 (Homo sapiens, UniProt Q9Y3Q4); test: Inhibition of potassium channel HCN4 (unknown origin); summary of the method: as §3
T1 sequence (Q9Y3Q4 whole entry): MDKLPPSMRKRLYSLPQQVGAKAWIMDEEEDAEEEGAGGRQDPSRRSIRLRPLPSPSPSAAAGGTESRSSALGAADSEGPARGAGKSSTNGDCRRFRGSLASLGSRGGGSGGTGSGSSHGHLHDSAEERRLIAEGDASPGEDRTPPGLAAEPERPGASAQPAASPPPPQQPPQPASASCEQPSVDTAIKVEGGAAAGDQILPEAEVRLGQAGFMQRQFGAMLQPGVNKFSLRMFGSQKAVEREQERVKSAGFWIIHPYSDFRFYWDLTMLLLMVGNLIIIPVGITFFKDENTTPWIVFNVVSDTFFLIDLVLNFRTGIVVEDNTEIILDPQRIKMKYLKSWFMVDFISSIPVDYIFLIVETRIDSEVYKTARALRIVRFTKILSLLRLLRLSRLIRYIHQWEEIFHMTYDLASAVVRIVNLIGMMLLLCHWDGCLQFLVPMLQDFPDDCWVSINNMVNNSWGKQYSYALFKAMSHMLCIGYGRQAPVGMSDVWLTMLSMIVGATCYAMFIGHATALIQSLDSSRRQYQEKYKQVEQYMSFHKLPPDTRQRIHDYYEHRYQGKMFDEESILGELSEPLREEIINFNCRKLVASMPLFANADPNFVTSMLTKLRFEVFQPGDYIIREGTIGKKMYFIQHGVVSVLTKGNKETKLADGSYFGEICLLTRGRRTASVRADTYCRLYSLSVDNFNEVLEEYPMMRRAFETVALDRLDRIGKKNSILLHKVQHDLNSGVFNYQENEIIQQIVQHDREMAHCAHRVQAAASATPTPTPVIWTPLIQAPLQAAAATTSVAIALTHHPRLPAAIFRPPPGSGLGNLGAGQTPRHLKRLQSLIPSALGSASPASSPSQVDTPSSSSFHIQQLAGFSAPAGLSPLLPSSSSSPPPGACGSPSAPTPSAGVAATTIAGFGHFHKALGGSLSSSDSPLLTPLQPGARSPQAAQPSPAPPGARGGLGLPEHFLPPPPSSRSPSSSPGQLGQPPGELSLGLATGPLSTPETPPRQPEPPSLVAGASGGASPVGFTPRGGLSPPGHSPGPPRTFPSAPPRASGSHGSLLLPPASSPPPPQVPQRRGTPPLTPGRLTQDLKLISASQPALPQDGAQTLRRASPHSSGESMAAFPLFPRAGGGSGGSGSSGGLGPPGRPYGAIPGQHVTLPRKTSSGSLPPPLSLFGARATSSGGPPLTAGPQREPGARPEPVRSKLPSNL

[13] = Volume of distribution in beagle dog at 10 mg/kg, iv; assay type: ADME, organism-based, Canis lupus familiaris; set-up: dose 10 mg/kg, route intravenous; details: in vivo; summary of the method: as §1
[14] = target: T2, Potassium voltage-gated channel subfamily KQT member 1 (Homo sapiens, UniProt P51787); test: Inhibition of potassium channel IKs (unknown origin); summary of the method: as §3
T2 sequence (P51787 whole entry): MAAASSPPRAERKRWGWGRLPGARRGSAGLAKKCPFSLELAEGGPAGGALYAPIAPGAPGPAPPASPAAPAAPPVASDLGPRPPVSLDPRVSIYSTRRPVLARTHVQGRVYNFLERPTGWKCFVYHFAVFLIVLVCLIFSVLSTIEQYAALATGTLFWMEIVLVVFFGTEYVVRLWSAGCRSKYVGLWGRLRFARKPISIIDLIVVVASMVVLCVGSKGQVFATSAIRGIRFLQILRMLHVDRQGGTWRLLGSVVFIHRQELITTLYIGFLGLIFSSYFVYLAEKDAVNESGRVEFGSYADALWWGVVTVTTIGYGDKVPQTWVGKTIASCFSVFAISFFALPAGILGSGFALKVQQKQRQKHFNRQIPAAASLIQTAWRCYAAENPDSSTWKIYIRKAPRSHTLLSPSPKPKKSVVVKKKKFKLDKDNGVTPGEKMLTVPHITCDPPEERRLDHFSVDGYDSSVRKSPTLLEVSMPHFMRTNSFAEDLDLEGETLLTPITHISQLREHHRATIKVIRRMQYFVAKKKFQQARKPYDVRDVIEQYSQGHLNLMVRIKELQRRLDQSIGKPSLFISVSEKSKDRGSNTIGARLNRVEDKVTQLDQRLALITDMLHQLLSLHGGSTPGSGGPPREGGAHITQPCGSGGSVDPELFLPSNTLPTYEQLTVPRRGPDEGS

[15] = target: 5-hydroxytryptamine receptor 4 (Homo sapiens) (UniProt Q13639); test: Inhibition of 5-HT4 receptor (unknown origin) at 30 uM
[16] = target: Sodium-dependent serotonin transporter (Homo sapiens) (UniProt P31645); test: Inhibition of SERT (unknown origin) at 30 uM
[17] = Half life in rat at 10 mg/kg, iv; assay type: ADME, organism-based; set-up: dose 10 mg/kg, route intravenous; details: in vivo; summary of the method: as §1

Chain of Sodium-dependent noradrenaline transporter (Homo sapiens) (P23975 whole entry): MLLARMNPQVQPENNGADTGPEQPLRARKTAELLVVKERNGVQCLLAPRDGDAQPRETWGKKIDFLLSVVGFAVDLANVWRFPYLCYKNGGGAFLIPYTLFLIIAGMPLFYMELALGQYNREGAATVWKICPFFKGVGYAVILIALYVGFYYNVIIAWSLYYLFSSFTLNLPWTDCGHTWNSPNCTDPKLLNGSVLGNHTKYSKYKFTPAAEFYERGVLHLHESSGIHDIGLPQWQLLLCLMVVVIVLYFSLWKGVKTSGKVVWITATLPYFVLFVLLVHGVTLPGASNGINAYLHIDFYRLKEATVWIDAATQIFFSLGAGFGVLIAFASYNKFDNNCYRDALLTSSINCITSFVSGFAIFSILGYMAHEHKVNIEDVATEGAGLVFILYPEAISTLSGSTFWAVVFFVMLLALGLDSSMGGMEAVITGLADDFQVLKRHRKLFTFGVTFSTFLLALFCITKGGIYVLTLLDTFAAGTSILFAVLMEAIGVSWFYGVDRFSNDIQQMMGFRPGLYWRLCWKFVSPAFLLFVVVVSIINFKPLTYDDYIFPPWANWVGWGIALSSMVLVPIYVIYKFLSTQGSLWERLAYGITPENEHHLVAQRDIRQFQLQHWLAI
Chain of 5-hydroxytryptamine receptor 4 (Homo sapiens) (Q13639 whole entry): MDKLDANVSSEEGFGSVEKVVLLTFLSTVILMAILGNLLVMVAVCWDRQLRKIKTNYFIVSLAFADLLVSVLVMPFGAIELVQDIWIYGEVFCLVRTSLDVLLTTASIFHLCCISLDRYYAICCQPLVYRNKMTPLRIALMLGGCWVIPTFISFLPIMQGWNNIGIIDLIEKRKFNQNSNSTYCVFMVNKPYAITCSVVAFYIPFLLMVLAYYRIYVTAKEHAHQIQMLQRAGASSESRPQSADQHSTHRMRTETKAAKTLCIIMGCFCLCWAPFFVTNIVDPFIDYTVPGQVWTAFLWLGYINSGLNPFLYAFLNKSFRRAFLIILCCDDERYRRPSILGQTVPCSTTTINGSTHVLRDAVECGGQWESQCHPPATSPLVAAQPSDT
Chain of Potassium voltage-gated channel subfamily A member 5 (P22460 whole entry): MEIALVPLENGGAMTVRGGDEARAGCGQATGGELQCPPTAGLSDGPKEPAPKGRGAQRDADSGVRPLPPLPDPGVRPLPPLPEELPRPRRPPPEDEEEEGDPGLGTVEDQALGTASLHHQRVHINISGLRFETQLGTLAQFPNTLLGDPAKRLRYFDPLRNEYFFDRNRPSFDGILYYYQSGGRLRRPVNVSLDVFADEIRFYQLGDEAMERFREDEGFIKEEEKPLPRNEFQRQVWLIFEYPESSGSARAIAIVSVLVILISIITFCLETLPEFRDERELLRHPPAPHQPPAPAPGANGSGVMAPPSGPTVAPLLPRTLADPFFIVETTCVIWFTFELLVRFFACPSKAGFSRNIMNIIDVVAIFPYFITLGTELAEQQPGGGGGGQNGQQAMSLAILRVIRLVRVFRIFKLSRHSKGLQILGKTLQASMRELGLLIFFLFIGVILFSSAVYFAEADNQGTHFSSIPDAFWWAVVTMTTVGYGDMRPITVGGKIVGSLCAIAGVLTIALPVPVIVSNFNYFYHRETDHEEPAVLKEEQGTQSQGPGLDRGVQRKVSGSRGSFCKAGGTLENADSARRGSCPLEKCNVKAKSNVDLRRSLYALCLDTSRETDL
Chain of Sodium-dependent serotonin transporter (Homo sapiens) (P31645 whole entry, looked up): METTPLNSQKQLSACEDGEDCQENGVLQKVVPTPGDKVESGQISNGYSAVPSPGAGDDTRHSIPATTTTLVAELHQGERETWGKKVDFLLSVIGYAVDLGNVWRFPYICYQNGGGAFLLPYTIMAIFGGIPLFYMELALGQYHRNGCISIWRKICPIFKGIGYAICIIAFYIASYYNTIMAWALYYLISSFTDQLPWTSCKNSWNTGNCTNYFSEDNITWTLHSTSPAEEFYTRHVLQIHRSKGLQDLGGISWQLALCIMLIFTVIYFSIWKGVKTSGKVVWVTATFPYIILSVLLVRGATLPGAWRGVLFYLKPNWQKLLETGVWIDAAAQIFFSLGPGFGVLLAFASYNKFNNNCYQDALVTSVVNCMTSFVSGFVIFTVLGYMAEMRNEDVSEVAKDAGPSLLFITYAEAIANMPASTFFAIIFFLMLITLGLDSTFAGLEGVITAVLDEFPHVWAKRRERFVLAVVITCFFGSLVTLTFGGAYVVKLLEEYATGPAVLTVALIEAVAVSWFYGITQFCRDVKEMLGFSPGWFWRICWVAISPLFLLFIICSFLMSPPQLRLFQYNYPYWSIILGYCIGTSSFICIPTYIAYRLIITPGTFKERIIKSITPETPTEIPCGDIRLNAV
Chain of Sodium channel protein type 5 subunit alpha (Q14524 whole entry): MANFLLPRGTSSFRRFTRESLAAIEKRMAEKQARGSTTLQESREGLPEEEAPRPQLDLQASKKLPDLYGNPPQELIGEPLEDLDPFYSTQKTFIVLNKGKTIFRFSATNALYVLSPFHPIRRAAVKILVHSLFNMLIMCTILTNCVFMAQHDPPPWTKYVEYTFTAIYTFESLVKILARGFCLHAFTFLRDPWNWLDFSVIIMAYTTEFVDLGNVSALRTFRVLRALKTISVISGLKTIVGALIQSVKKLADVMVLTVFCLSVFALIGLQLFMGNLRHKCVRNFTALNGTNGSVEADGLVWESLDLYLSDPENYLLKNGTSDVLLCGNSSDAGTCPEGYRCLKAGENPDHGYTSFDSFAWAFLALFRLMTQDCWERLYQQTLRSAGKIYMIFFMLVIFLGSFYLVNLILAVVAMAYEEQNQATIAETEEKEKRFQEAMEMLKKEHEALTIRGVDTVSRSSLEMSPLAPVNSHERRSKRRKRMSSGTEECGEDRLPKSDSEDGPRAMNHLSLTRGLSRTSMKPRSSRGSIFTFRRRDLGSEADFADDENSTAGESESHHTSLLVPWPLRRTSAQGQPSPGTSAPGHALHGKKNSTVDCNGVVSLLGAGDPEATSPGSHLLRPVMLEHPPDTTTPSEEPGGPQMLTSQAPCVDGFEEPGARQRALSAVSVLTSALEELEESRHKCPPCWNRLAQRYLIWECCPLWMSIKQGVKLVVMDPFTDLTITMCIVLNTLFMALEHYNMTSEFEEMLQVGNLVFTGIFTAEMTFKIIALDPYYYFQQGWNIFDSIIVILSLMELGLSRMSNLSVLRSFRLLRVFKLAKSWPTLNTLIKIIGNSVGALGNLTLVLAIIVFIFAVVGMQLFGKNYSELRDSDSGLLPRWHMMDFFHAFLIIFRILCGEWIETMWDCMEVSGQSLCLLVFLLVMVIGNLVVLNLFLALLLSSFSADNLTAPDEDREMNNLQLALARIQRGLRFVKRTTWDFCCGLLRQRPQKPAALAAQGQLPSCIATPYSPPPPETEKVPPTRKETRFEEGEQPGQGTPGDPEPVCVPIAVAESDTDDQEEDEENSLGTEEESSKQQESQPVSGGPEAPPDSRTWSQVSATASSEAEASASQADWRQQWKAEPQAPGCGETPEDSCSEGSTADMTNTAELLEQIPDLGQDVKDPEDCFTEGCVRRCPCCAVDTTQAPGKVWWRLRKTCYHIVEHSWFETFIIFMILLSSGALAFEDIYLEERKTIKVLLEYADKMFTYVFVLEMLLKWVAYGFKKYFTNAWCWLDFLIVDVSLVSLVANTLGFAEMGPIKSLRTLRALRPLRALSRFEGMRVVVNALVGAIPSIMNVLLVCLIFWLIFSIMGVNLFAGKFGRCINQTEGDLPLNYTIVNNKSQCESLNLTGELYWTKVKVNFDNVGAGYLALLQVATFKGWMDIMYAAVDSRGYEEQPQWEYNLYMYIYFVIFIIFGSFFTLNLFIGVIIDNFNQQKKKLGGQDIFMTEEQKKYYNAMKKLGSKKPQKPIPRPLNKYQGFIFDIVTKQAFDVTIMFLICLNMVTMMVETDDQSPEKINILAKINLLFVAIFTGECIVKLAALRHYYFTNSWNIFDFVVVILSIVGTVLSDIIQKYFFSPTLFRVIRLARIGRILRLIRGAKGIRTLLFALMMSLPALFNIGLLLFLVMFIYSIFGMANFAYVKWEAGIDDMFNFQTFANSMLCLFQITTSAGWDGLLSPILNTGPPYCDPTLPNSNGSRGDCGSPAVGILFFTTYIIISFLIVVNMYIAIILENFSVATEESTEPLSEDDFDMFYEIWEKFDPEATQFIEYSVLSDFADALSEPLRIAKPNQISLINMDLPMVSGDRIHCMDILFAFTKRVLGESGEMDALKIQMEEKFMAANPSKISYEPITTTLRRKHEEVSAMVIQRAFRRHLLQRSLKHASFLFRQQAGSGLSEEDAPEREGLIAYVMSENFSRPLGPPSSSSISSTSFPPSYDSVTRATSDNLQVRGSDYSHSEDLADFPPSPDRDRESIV

Row | AUC [1] [ng·h/mL] | MIC90 (Klebsiella pneumoniae) [µg/mL] | half-life [2] [h] | MIC90 (Escherichia coli) [µg/mL] | MIC90 (Pseudomonas aeruginosa [3]) [µg/mL] | Vd [4] [L/kg] | MIC90 (Staphylococcus aureus) [µg/mL] | inhibition [6] [%] | IC50 [7] [µM] | IC50 [8] [µM] | MIC90 (Pseudomonas aeruginosa [9]) [µg/mL] | solubility [10] [µM] | bioavailability [11] [%] | IC50 [12] [µM] | Vd [13] [L/kg] | IC50 [14] [µM] | inhibition [15] [%] | inhibition [16] [%] | half-life [17] [h] | SMILES | IC50 [5] [µM]
1 | 3300 | 16 (≈ 34.2 µM) | 9 | 1 (≈ 2.14 µM) | 0.5 (≈ 1.07 µM) | 9 | 1 (≈ 2.14 µM) | 9 | 0.003 | > 100 | 4 (≈ 8.56 µM) | > 333 | 2 | > 100 | 4 | > 333 | 7 | 32 | 10 | N[C@@H](Cn1c(=O)cnc2ccc(F)cc21)[C@H]1CC[C@H](NCc2ncc3c(n2)NC(=O)CO3)CC1 | > 333
2 | 190 | 4 (≈ 8.61 µM) | 13 | 0.25 (≈ 0.538 µM) | 1 (≈ 2.15 µM) | 23 | 0.03 (≈ 0.0646 µM) | 61 | 0.0022 | > 100 | 4 (≈ 8.61 µM) | > 333 | 18 | > 100 | 2 | > 100 | 99 | 77 | 1.9 | COc1ccc2ncc(=O)n(CCN3CCC(NCc4ccc5c(n4)NC(=O)CO5)CC3)c2c1 | 92
